Data published in ChEMBL document CHEMBL3232844, “Synthesis and structure activity relationships of schweinfurthin indoles” (2014).

Tests used:
Type in all cases: functional
TK-10 = experiment: Cytotoxicity against human TK10 cells
Summary of the method: (§1)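 Cell line run as part of the 60-cell-line screening panel; growth inhibition was reported as a GI50 for each line.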

PC-3 = experiment: Cytotoxicity against human PC3 cells
Summary of the method: (§2)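 Tested in a 60-cell-line human tumor panel screen; the read-out is growth inhibition, reported as GI50 for each cell line.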

SF-268 = experiment: Cytotoxicity against human SF268 cells; summary of the method: as §2
HL-60(TB) = experiment: Cytotoxicity against human HL-60(TB) cells
Summary of the method: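 Tested within the NCI 60-cell-line screen, with GI50 as the read-out. Values are the average of two independent experiments. The lowest concentration tested was 10 nM.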

SF-539 = experiment: Cytotoxicity against human SF539 cells; summary of the method: as §2
K562 = experiment: Cytotoxicity against human K562 cells; summary of the method: as §2
SK-MEL-2 = experiment: Cytotoxicity against human SK-MEL-2 cells; summary of the method: as §2
IGROV-1 = experiment: Cytotoxicity against human IGROV1 cells; summary of the method: as §2
RXF 393 = experiment: Cytotoxicity against human RXF393 cells; summary of the method: as §2
HT-29 = experiment: Cytotoxicity against human HT-29 cells; summary of the method: as §2
[1] = Cytotoxicity against human UACC257 cells; summary of the method: as §1
MDA-MB-435 = experiment: Cytotoxicity against human MDA-MB-435 cells; summary of the method: as §2
SK-OV-3 = experiment: Cytotoxicity against human SKOV3 cells; summary of the method: as §2
BT-549 = experiment: Cytotoxicity against human BT549 cells; summary of the method: as §2
MOLT-4 = experiment: Cytotoxicity against human MOLT4 cells; summary of the method: as §2
CCRF-CEM = experiment: Cytotoxicity against human CCRF-CEM cells
KM12 = experiment: Cytotoxicity against human KM12 cells; summary of the method: as §2
[2] = Cytotoxicity against human OVCAR3 cells; summary of the method: as §2
[3] = Cytotoxicity against human HCT15 cells; summary of the method: as §2
COLO 205 = experiment: Cytotoxicity against human COLO205 cells; summary of the method: as §2
[4] = Cytotoxicity against human UACC62 cells; summary of the method: as §1
NCI-H460 = experiment: Cytotoxicity against human NCI-H460 cells; summary of the method: as §2
HCC 2998 = experiment: Cytotoxicity against human HCC2998 cells; summary of the method: as §2
HOP-62 = experiment: Cytotoxicity against human HOP62 cells; summary of the method: as §2
SNB-75 = experiment: Cytotoxicity against human SNB75 cells; summary of the method: as §1
MCF7 = experiment: Cytotoxicity against human MCF7 cells; summary of the method: as §2
LOX IMVI = experiment: Cytotoxicity against human LOXIMVI cells; summary of the method: as §2
HCT-116 = experiment: Cytotoxicity against human HCT116 cells; summary of the method: as §2
MDA-MB-231 = experiment: Cytotoxicity against human MDA-MB-231 cells; summary of the method: as §2
DU-145 = experiment: Cytotoxicity against human DU145 cells; summary of the method: as §2
NCI-H226 = experiment: Cytotoxicity against human NCI-H226 cells; summary of the method: as §2
SK-MEL-5 = experiment: Cytotoxicity against human SK-MEL-5 cells; summary of the method: as §2
M14 = experiment: Cytotoxicity against human M14 cells; summary of the method: as §2
786-0 = experiment: Cytotoxicity against human 786-0 cells; summary of the method: as §2
SF-295 = experiment: Cytotoxicity against human SF295 cells; summary of the method: as §2
T47D = experiment: Cytotoxicity against human T47D cells; summary of the method: as §1
[5] = Cytotoxicity against human OVCAR4 cells; summary of the method: as §2
MDA-MB-468 = experiment: Cytotoxicity against human MDA-MB-468 cells; summary of the method: as §2
[6] = Cytotoxicity against human OVCAR8 cells; summary of the method: as §2
CAKI-1 = experiment: Cytotoxicity against human Caki1 cells; summary of the method: as §2
SR = experiment: Cytotoxicity against human SR cells; summary of the method: as §1
[7] = Cytotoxicity against human NCI-ADR-RES cells; summary of the method: as §2
NCI-H23 = experiment: Cytotoxicity against human NCI-H23 cells; summary of the method: as §2
[8] = read-out: pLC50 (the source's name) (converted)

COc1cc(/C=C/c2cc(OC)c3ccn(C)c3c2)cc2c1O[C@]1(C)CC[C@@H](O)C(C)(C)[C@H]1C2
GI50 (TK-10): 3.16 µM
LC50 (TK-10): > 100 µM
TGI (TK-10; read-out: pTGI (converted)): 93.3 µM
GI50 (PC-3): 0.692 µM
LC50 (PC-3): > 100 µM
TGI (PC-3; read-out: pTGI (converted)): 83.2 µM
GI50 (SF-268): 2.09 µM
CC50 (SF-268; [8]): > 100 µM
TGI (SF-268; read-out: pTGI (converted)): 69.2 µM
GI50 (HL-60(TB)): 1.2 µM
CC50 (HL-60(TB); [8]): > 100 µM
TGI (HL-60(TB); read-out: pTGI (converted)): 38.9 µM
GI50 (SF-539): 0.214 µM
CC50 (SF-539; [8]): 57.5 µM
TGI (SF-539; read-out: pTGI (converted)): 5.5 µM
GI50 (K562): 1 µM
CC50 (K562; [8]): > 100 µM
TGI (K562; read-out: pTGI (converted)): 33.1 µM
GI50 (SK-MEL-2): 0.851 µM
CC50 (SK-MEL-2; [8]): > 100 µM
TGI (SK-MEL-2; read-out: pTGI (converted)): 20.4 µM
GI50 (IGROV-1): 2.24 µM
CC50 (IGROV-1; [8]): 95.5 µM
TGI (IGROV-1; read-out: pTGI (converted)): 45.7 µM
GI50 (RXF 393): 0.0447 µM
LC50 (RXF 393): 4.27 µM
TGI (RXF 393; read-out: pTGI (converted)): 0.275 µM
GI50 (HT-29): 1.26 µM
CC50 (HT-29; [8]): 43.7 µM
TGI (HT-29; read-out: pTGI (converted)): 5.62 µM
GI50 ([1]; UACC-257): 2.45 µM
CC50 ([1]; UACC-257, read-out: pLC50 (the source's name) (converted)): > 100 µM
TGI ([1]; UACC-257, read-out: pTGI (converted)): 35.5 µM
GI50 (MDA-MB-435): 1.02 µM
CC50 (MDA-MB-435; [8]): 91.2 µM
TGI (MDA-MB-435; read-out: pTGI (converted)): 20.9 µM
GI50 (SK-OV-3): 2.57 µM
LC50 (SK-OV-3): > 100 µM
TGI (SK-OV-3; read-out: pTGI (converted)): > 100 µM
GI50 (BT-549): 2.82 µM
CC50 (BT-549; [8]): > 100 µM
TGI (BT-549; read-out: pTGI (converted)): 30.9 µM
GI50 (MOLT-4): 0.437 µM
CC50 (MOLT-4; [8]): > 100 µM
TGI (MOLT-4; read-out: pTGI (converted)): 8.51 µM
GI50 (CCRF-CEM): 0.457 µM
CC50 (CCRF-CEM; [8]): > 100 µM
TGI (CCRF-CEM; read-out: pTGI (converted)): 9.33 µM
GI50 (KM12): 2 µM
CC50 (KM12; [8]): 41.7 µM
TGI (KM12; read-out: pTGI (converted)): 11.2 µM
GI50 ([2]; OVCAR-3): 6.46 µM
CC50 ([2]; OVCAR-3, read-out: pLC50 (the source's name) (converted)): 57.5 µM
TGI ([2]; OVCAR-3, read-out: pTGI (converted)): 23.4 µM
GI50 ([3]; HCT-15): 1.15 µM
CC50 ([3]; HCT-15, read-out: pLC50 (the source's name) (converted)): 64.6 µM
TGI ([3]; HCT-15, read-out: pTGI (converted)): 6.31 µM
GI50 (COLO 205): 1.38 µM
CC50 (COLO 205; [8]): 6.61 µM
TGI (COLO 205; read-out: pTGI (converted)): 3.02 µM
GI50 ([4]; UACC-62): 0.355 µM
CC50 ([4]; UACC-62, read-out: pLC50 (the source's name) (converted)): 23.4 µM
TGI ([4]; UACC-62, read-out: pTGI (converted)): 2.19 µM
GI50 (NCI-H460): 1.07 µM
CC50 (NCI-H460; [8]): 61.7 µM
TGI (NCI-H460; read-out: pTGI (converted)): 12 µM
GI50 (HCC 2998): 5.25 µM
CC50 (HCC 2998; [8]): 75.9 µM
TGI (HCC 2998; read-out: pTGI (converted)): 25.1 µM
GI50 (HOP-62): 0.617 µM
CC50 (HOP-62; [8]): 28.8 µM
TGI (HOP-62; read-out: pTGI (converted)): 3.8 µM
GI50 (SNB-75): 0.363 µM
CC50 (SNB-75; [8]): > 100 µM
TGI (SNB-75; read-out: pTGI (converted)): 11.5 µM
GI50 (MCF7): 1.51 µM
LC50 (MCF7): 66.1 µM
TGI (MCF7; read-out: pTGI (converted)): 14.5 µM
GI50 (LOX IMVI): 1.62 µM
CC50 (LOX IMVI; [8]): 79.4 µM
TGI (LOX IMVI; read-out: pTGI (converted)): 17 µM
GI50 (HCT-116): 1.23 µM
CC50 (HCT-116; [8]): 51.3 µM
TGI (HCT-116; read-out: pTGI (converted)): 15.1 µM
GI50 (MDA-MB-231): 1.48 µM
LC50 (MDA-MB-231): > 100 µM
TGI (MDA-MB-231; read-out: pTGI (converted)): 33.9 µM
GI50 (DU-145): 2.45 µM
LC50 (50% lethal concentration) (DU-145): > 100 µM
TGI (DU-145; read-out: pTGI (converted)): 66.1 µM
GI50 (NCI-H226): 6.03 µM
TGI (NCI-H226; read-out: pTGI (converted)): > 100 µM
GI50 (SK-MEL-5): 0.513 µM
CC50 (SK-MEL-5; [8]): 2.24 µM
TGI (SK-MEL-5; read-out: pTGI (converted)): 1.07 µM
GI50 (M14): 0.575 µM
CC50 (M14; [8]): 45.7 µM
TGI (M14; read-out: pTGI (converted)): 16.6 µM
GI50 (786-0): 0.214 µM
LC50 (concentration killing 50% of cells) (786-0): > 100 µM
TGI (786-0; read-out: pTGI (converted)): 2.4 µM
GI50 (SF-295; read-out: GI50): 0.17 µM
GI50 (SF-295; read-out: pGI50 (converted)): 0.17 µM
CC50 (SF-295; [8]): 7.08 µM
TGI (SF-295; read-out: pTGI (converted)): 0.537 µM
GI50 (T47D): 4.37 µM
CC50 (T47D; [8]): > 100 µM
TGI (T47D; read-out: pTGI (converted)): 38.9 µM
GI50 ([5]; OVCAR-4): 3.89 µM
CC50 ([5]; OVCAR-4, read-out: pLC50 (the source's name) (converted)): > 100 µM
GI50 (MDA-MB-468): 1.23 µM
LC50 (MDA-MB-468): > 100 µM
GI50 ([6]; OVCAR-8): 9.33 µM
CC50 ([6]; OVCAR-8, read-out: pLC50 (the source's name) (converted)): > 100 µM
TGI ([6]; OVCAR-8, read-out: pTGI (converted)): > 100 µM
GI50 (CAKI-1): 0.692 µM
LC50 (CAKI-1): > 100 µM
TGI (CAKI-1; read-out: pTGI (converted)): 4.79 µM
GI50 (SR): 0.513 µM
CC50 (SR; [8]): > 100 µM
TGI (SR; read-out: pTGI (converted)): > 100 µM
GI50 [7]: 6.46 µM
CC50 [7, 8]: > 100 µM
TGI ([7]; read-out: pTGI (converted)): > 100 µM
GI50 (NCI-H23): 2.69 µM
CC50 (NCI-H23; [8]): > 100 µM
TGI (NCI-H23; read-out: pTGI (converted)): 57.5 µM
